Laboratory results: ChEMBL document CHEMBL1148339, “Synthesis, structure-activity relationships, and drug resistance of beta-d-3'-fluoro-2',3'-unsaturated nucleosides as anti-HIV Agents” (J Med Chem, 2004)

Assays:
[1] = system: adenosine deaminase (ADA); assay: Ability to get deaminated by adenosine deaminase (ADA); Expressed as t1/2; format: ADME, Bos taurus; settings: cattle
Method in brief: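 Calf intestinal mucosa adenosine deaminase, 0.15 units, in phosphate buffer pH 7.4 at 25 °C; substrate at 20 μM. Deamination followed by UV absorbance at 265 nm, with substrate concentration derived from absorbance change over time to give half-life.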

Vero [2] = assay: Cytotoxicity against vero cell line; format: functional, cell-based; settings: Chlorocebus sabaeus
Method in brief: (§1)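 Log-phase Vero (African green monkey kidney) cells seeded 5 × 10³ cells/well with 10-fold serial compound dilutions, cultured 3 days at 37 °C, humidified 5% CO₂/air.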

[3] = Cytotoxicity against human peripheral blood mononuclear cells (PBMC); format: functional, cell-based
Method in brief: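 Uninfected PHA-stimulated human PBM cells from seronegative donors (Ficoll–Hypaque), 5 × 10⁴ cells/well, 10-fold serial compound dilutions, 5 days at 37 °C in 5% CO₂/air. MTT assay read at 570 nm; IC50 by median effect method.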

[4] = system: Human immunodeficiency virus 1; assay: Effective concentration against HIV-1 in human peripheral blood mononuclear cells (PBMC); format: functional, organism-based
Method in brief: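 PBM cells infected in bulk for 1 h with HIV-1 LAI (100 TCID50/1 × 10⁷ cells, flask, or 200 TCID50/6 × 10⁵ cells/well), then cultured 5 days at 37 °C with 10-fold compound dilutions in IL-2 medium. Supernatant virus pelleted; RT activity measured with poly(rA)·oligo(dT) and [³H]TTP, 2 h 37 °C. EC50/EC90 by median effect method.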

CCRF-CEM = assay: Cytotoxicity against T-lymphoblastoid cell line (CEM); format: functional, cell-based; settings: Homo sapiens
Method in brief: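 CEM T-lymphoblastoid cells in log phase, seeded 2.5 × 10³ cells/well with 10-fold serial dilutions of compound, 4 days at 37 °C in humidified 5% CO₂/air.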

Vero [5] = assay: Cytotoxicity against Vero cell line; format: functional, cell-based; settings: Chlorocebus sabaeus; method in brief: as §1
[6] = t1/2 (half life) period was determined; format: ADME
[7] = system: Human immunodeficiency virus 1; assay: Effective concentration against M184V HIV-1 virus in human peripheral blood mononuclear cells
[8] = system: Human immunodeficiency virus 1; assay: Effective concentration against Wild Type HIV-1 virus in human peripheral blood mononuclear cells
[9] = t1/2 (half life) period was determined; No decomposition observed up to 7 days; format: ADME; settings: 168 h

Row | Structure (SMILES) | IC50 (Vero [2]) | IC50 [3] | EC50 [4] | IC50 (CCRF-CEM) | further results
1 | Nc1ncnc2c1ncn2[C@@H]1O[C@H](CO)C=C1F |  |  |  |  | half-life [1]: 42 min
2 | Nc1nc(=O)n([C@H]2C=C(F)[C@@H](CO)O2)cc1F | > 100 µM | > 100 µM | 9.29 µM | > 100 µM | 
3 | Nc1ncnc2c1ncn2[C@@H]1C=C(F)[C@H](CO)O1 | > 100 µM | > 100 µM | > 100 µM | > 100 µM | 
4 | Nc1ncnc2c1ncn2[C@H]1C=C(F)[C@@H](CO)O1 | > 100 µM | > 100 µM | 6.55 µM | > 100 µM | half-life [1]: 56 min
5 | Cc1cn([C@H]2C=C(F)[C@@H](CO)O2)c(=O)[nH]c1=O |  | > 100 µM | > 100 µM | > 100 µM | IC50 (Vero [5]): > 100 µM
6 | Nc1ccn([C@H]2C=C[C@@H](CO)O2)c(=O)n1 |  | 65 µM | 0.005 µM |  | half-life [6]: 1 h
7 | Nc1ncnc2c1ncn2[C@H]1C=C[C@@H](CO)O1 |  |  |  |  | half-life [1]: 4460 min
8 | Nc1ncnc2c1ncn2[C@@H]1O[C@H](CO)[C@@H](O)[C@H]1O [ADENOSINE] |  |  |  |  | half-life [1]: 0.5 min
9 | Nc1ccn([C@@H]2C=C(F)[C@H](CO)O2)c(=O)n1 | > 100 µM | 86.9 µM | 0.089 µM | > 100 µM | EC50 [7]: 2.4 µM; EC50 [8]: 0.089 µM
10 | Nc1nc(=O)n([C@@H]2C=C(F)[C@H](CO)O2)cc1F | > 100 µM | > 100 µM | 0.018 µM | > 100 µM | 
11 | OC[C@H]1O[C@@H](n2cnc3c(O)ncnc32)C=C1F | > 100 µM | > 100 µM | 12.8 µM | 77.7 µM | 
12 | Nc1ccn([C@H]2C=C(F)[C@@H](CO)O2)c(=O)n1 | > 100 µM | > 100 µM | 2.3 µM | > 100 µM | EC50 [7]: 19.7 µM; half-life [6]: 48 h; EC50 [8]: 2.3 µM
13 | Cc1cn([C@H]2C[C@H](N=[N+]=[N-])[C@@H](CO)O2)c(=O)[nH]c1=O [ZIDOVUDINE] |  |  |  |  | EC50 [7]: 0.0027 µM; EC50 [8]: 0.0041 µM
14 | O=c1ccn(C2C=C(F)C(CO)O2)c(=O)[nH]1 (stereo not given) | 82.6 µM | > 100 µM | > 100 µM | > 100 µM | 
15 | Nc1ccn([C@@H]2O[C@H](CO)C=C2F)c(=O)n1 |  |  |  |  | T1/2 [9]: Infinity
16 | Nc1nc(O)c2ncn([C@H]3C=C(F)[C@@H](CO)O3)c2n1 | 75.5 µM | > 100 µM | 44.9 µM | > 100 µM | 
